EP2 modulator: EP2 receptor modulators, cAMP readout, primary screen, cell-based, HTRF cAMP, PGE2 stimulation; Prostaglandin E2 receptor EP2 subtype (Homo sapiens), P43116; EP2-expressing cells, cAMP HTRF FRET, PGE2 co-stimulation; induction, % at 25 µM; 260,000 compounds, 0.83% hits;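 active = compounds whose cAMP rise, as percent of the full-agonist control response, exceeds 60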;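 also: rat C6 glioma line stably carrying human EP2 under a CMV promoter; the protocol text gives 20 µM as final concentration; 100% = response of wells given 1 µM PGE2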
Target sequence (P43116 whole entry, looked up): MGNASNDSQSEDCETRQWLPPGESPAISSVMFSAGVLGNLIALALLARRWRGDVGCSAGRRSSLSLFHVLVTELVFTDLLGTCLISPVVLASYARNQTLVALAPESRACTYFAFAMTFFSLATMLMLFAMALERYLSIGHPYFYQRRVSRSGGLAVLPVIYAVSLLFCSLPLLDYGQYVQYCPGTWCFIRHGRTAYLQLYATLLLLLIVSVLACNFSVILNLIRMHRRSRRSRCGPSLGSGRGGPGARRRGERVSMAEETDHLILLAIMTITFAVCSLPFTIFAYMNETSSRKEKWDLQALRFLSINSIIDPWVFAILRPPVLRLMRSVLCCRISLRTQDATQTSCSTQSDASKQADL
NPY-Y2 antag: NPY-Y2 receptor antagonists, primary screen, cell-based; 140,000 compounds, 0.99% hits; NPY-Y2 expressing cells, antagonist mode; Neuropeptide Y receptor type 2 (Homo sapiens), P49146; inhibition, % at 2.7 µM; AID 793, 2007; in the data active = inhibition above about 17%;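 also: 0% = vehicle with agonist challenge and 100% = reference antagonist with challenge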
EP2 antag: human EP2 receptor antagonists, primary screen, TR-FRET cAMP, C6 glioma cells; inhibition, % at 25 µM; 260,000 compounds, 0.52% hits; C6 glioma cells expressing human EP2; cells stimulated with saturating PGE2;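 active = percent inhibition above 40 after rounding to a whole number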;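 also: rat C6 glioma host cells with rolipram phosphodiesterase inhibitor present; the protocol text gives 20 µM as final concentration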
NPY-Y1 PAM-ag: NPY-Y1 receptor potentiators or agonists, primary screen, cell-based; NPY-Y1 expressing cells, potentiator/agonist activation; activation, % at 3.6 µM; 220,000 compounds, 0.37% hits; Neuropeptide Y receptor type 1 (Homo sapiens), P25929; in the data active = activation above about 33%, passing the limit was not always enough;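 also: cells stimulated with NPY at EC10 then isoproterenol at EC100; 0% = low agonist plus stimulus and 100% = saturating agonist plus stimulus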
NPY Y1 blocker: NPY-Y1 receptor antagonists, primary screen, cell-based. AID 1040, 2008. Neuropeptide Y receptor type 1 (Homo sapiens), P25929. 200,000 compounds, 1% hits. inhibition, % at 3.6 µM. HEK293-CNG Y1 cells, membrane potential fluorescence; NPY at EC95, then isoproterenol;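 active = inhibition above the campaign mean inhibition of all tested compounds plus 3 SD, cut at about 20% in these data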;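 also: 0% = DMSO wells given NPY plus isoproterenol and 100% = isoproterenol alone without NPY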
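Material: HEK293 cells co-expressing NPY Y1 receptor and cyclic-nucleotide gated channel. Timing: compound incubation 1 h at room temperature, readout 45 min post-stimulation. Signal: fluorescence, membrane potential probe.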
NPY2 pot ag: NPY-Y2 potentiators or agonists, primary screen, cell-based; 220,000 compounds, 0.45% hits; AID 1359, 2008; activation, % at 3.6 µM; cells expressing NPY-Y2, potentiator/agonist read-out; in the data active = activation above about 27%;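 also: cells stimulated with NPY near EC25 plus isoproterenol at EC100; 0% = vehicle plus submaximal agonist and 100% = vehicle plus saturating agonist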
* = called active by the depositor; · = no result given; ! = not confirmed by another sample. This is a sample that favours compounds with a hit; in the whole collection about 2.8% have one here.

SMILES	EP2 modulator	NPY-Y2 antag	EP2 antag	NPY-Y1 PAM-ag	NPY Y1 blocker	NPY2 pot ag
CCn1cc(CNCc2c(C(=O)N3CCCCC3)nc3c(C)cccn23)cn1	17	·	1	-16	21*	-10
O=S1(=O)CCN(c2ccccc2CC(c2c[nH]c3ccccc23)c2c[nH]c3ccccc23)CC1	7	·	52*	·	·	·
O=C1c2cccc3c(N4CCCCC4)ccc(c23)C(=O)N1c1ccccc1O	15	·	4	-14	1	-13
C[N+](C)(C)CCN[N@+]1(C)CCCc2ccccc21	19	·	40*	·	·	·
C=C1C(=O)C=C2CN(C(=O)c3ccccc3)[C@@](Cc3ccc(F)cc3)(C(=O)OC)[C@@H]12	-44	1	92*	-26	0	-1
c1csc(-c2nc3ccccn3c2NCc2ccc3c(c2)OCO3)c1	-42	·	10	·	·	·
COC(=O)c1c(CSc2ccc(C)c(C)c2)noc1C(=O)NCc1ccc(OC)cc1	19	22*	15	-15	23*	-35
COc1ccc(NC(=O)/C=C/C(=O)O)c(OC)c1	75*	·	3	-8	·	-17
CCOc1ccccc1C(=O)Nc1nc(-c2ccc3c(c2)CCN3C(C)=O)c(C)s1	15	·	9	·	·	·
Cc1cc(=O)c2c(O)c(O)ccc2o1	1	1	10	5	1	-3
CCOc1ccccc1NC(=O)C1CC(=O)N(c2ccc(OC)cc2)C1 (centres undefined)	-29	·	3	·	·	·
Cc1ccc(N=c2ssnc2Cl)cc1	-47	2	134*	0	-4	4
O=C(Cn1nnc(-c2cccc(C(F)(F)F)c2)n1)NC(=O)NCc1ccco1	0	21*	12	-37	14	-23
CC1C(=NO)C(C)C(c2ccccc2)NC1c1ccccc1 (centres undefined)	30	5	11	-1	-6	-14
CCCOc1ccccc1C1NC(=O)NC(C)=C1C(=O)OCc1ccccc1 (centres undefined)	64*	3	12	3	-5	4
COc1cccc2c1c(NC(=O)c1cc(C)on1)nn2C	-15	·	11	-22	·	-11
COc1cccc(OC)c1C(=O)N1CCC(c2nc3c(nnn3Cc3ccc(C)cc3)c(=O)[nH]2)CC1	-26	·	13	·	·	·
Cc1cccc(C)c1NC(=O)C1(N(Cc2ccco2)C(=O)c2ccccn2)CCCC1	10	5	9	-18	10	-3
CCCn1c(=O)c(C(=O)NCc2ccc(OC)c(OC)c2)c(O)c2ccccc21	50	-3	10	16	-1	-6
O=C(Nc1ccc(F)cc1)Nc1cc(OCC(F)(F)F)cc(OCC(F)(F)F)c1	2	-3	7	66*	-14	54*
Cc1ccccc1C1C(C#N)=C(N)NC(S)=C1C#N (centres undefined)	71*	·	14	·	·	·
COc1ccc(-c2cc(C(F)(F)F)nc(SCC(=O)Nc3cc(C)on3)n2)cc1OC	3	22*	6	-3	7	9
CC12CCC(c3nnc(SCC(=O)Nc4ccc(Cl)cc4)nc31)C2(C)C (centres undefined)	-54	·	9	·	·	·
CNCc1ccccc1OCC(=O)Nc1ccccc1OC	27	6	6	105*	-1	37*
O=C(CN1CCC(C(=O)c2cccc(Cl)c2)CC1)Nc1cccc(C(=O)O)c1	41	·	26	8	-1	1
SMILES	EP2 modulator	NPY-Y2 antag	EP2 antag	NPY-Y1 PAM-ag	NPY Y1 blocker	NPY2 pot ag
CCCCC[C@@H](O)[C@@H]1C(=O)O[C@@H](C)[C@@H](O)C=C/C=C\C=CC=C/C=C(/C)[C@H](O)C[C@H](O)C[C@H](O)C[C@H](O)C[C@H](O)C[C@H](O)C[C@@H]1O	23	·	50*	·	·	·
c1ccc(Cn2nc(-c3ccccc3)nc2-c2ccccc2)cc1	45	7	5	0	19	-7
O=C(NC1CCCCCCC1)C1CCCN(S(=O)(=O)c2cnc[nH]2)C1 (centres undefined)	2	0	13	5	2	42*
Cc1c(C(=O)Nc2nc3ccccc3[nH]2)oc2ccccc12	-1	5	14	-1	3	0
O=[N+]([O-])c1ccc(C2CC(c3ccccc3)=Nc3ccccc3S2)cc1 (centres undefined)	28	·	17	-12	·	0
Cn1c(=O)[nH]c(=O)c2c1nc(NC1CCCCC1)n2Cc1ccccc1	61*	0	9	7	-6	1
CCOC(=O)C1=NN(c2ccccc2)C2(S1)SC(C(C)=O)=C(C)N2c1ccccc1 (centres undefined)	63*	6	2	0	1	-2
Cc1cc(C)c2[nH]c(=O)c(CN(Cc3ccc4c(c3)OCO4)S(=O)(=O)c3ccc(F)cc3)cc2c1	12	·	11	·	·	·
COC(=O)[C@H]1[C@@H]2C[C@H]3c4[nH]c5ccccc5c4CCN3C[C@H]2CC[C@@H]1O	10	·	41*	·	·	·
Cn1c(=O)c2c(ncn2CN2CCN(Cn3cnc4c3c(=O)n(C)c(=O)n4C)CC2)n(C)c1=O	6	·	46*	·	·	·
COc1cccc(CN2CCc3c(nc(N4CCCCC4)[nH]c3=O)C2)c1	17	·	·	·	·	·
CC1=C(C(=O)N2CCCCC2)C(c2cccs2)C2=C(CCCC2=O)N1 (centres undefined)	·	22*	1	-10	4	13
CCOc1ccccc1CN1CCC(C(=O)N(CC)CC)CC1	-36	·	10	·	·	·
CCOc1ccc2[nH]c(=O)c(CN(Cc3nnnn3C3CCCCC3)CC3CCCO3)cc2c1 (centres undefined)	37	·	5	·	·	·
Cc1cc(C)nc(SCc2nnc(SCC(=O)N3CCCC3)n2C)n1	-5	·	7	·	·	·
COc1ccc(C)cc1N(C(=O)c1ccccc1)c1nc2ccccc2s1	34	7	3	-24	7	-7
Cc1cc(C)c(C#N)c(SCCC2OCCO2)n1	-8	·	6	·	·	·
COc1cccc(CNc2nc3ccccc3n2CCN2CCCCC2)c1OC	-5	25*	17	-17	42*	0
N#Cc1ccsc1NC(=O)c1cccc([N+](=O)[O-])c1	-77	·	6	-11	2	5
CCOC(=O)c1c(NC(=O)COC(=O)c2ccncc2)sc(C)c1C	21	·	4	8	-1	0
COc1ccc2c(c1)CCc1c-2n[nH]c1C(=O)O	18	-3	16	32	-5	40*
N=c1c(-c2nc3ccccc3[nH]2)cc(C(=O)c2cccs2)nn1-c1ccc(Cl)cc1	·	0	8	48*	-9	43*
N#CSC1CS(=O)(=O)C=C1Cl (centres undefined)	-111	·	133*	·	·	·
CC1CCc2c(sc3ncn4c(=O)n(CC(=O)N5CCOCC5)nc4c23)C1 (centres undefined)	0	·	·	·	·	·
COc1c(Cl)cc(Cl)cc1C1C(C#N)=C(N)Oc2n[nH]c(C)c21 (centres undefined)	-28	·	8	·	·	·

Screening data deposited in PubChem by several laboratories.
